Data as given in publication PMC9065995 (RSC Advances, 2019).
Converted amounts (≈) assume the structure as drawn. Starred links: 1 amine or outer side, 2 acyl side, 3 side chain; linkers in the order of their positions; H or OH if unused. Positions of bridges follow the written chain, without caps; N, C: chain ends. Non-standard residues stand in square brackets, D forms with d. Residues, ends and D or L forms follow the SMILES beside them. Chains are numbered I, II in the order given. Actinocin(9to1) = Cc1c2oc3c(C)ccc(C(=O)[*:1])c3nc-2c(C(=O)[*:2])c(N)c1=O; NMeV = CN[C@H](C(=O)O)C(C)C; Sar = CNCC(=O)O

Tests used:
Assay type in all cases: cell-based
[1] = test system: U-87 MG; assay: SRB cytostatic activity assay, U-87 MG; settings: Homo sapiens, 72 h, read-out: Cytostatic activity IC50 U-87 MG
Summary of the method: (§1)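 Media were EMEM (KB, HepG2, U-87), RPMI 1640 (HeLa), F-12K (A-549), DMEM (MCF-7) and fibroblast growth medium (HDF), all with 10% FBS, at 37 °C and 5% CO2. About 10^4 cells/well grew 24 h, then test compound was added at 0.1–20 μg mL−1 (six levels) for 72 h. Cells were TCA-fixed 1 h at 4 °C, stained with 0.4% SRB, solubilised in Tris, read at A490; IC50, N = 3.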

[2] = test system: KB; assay: SRB cytostatic activity assay, KB; settings: Homo sapiens, 72 h, read-out: Cytostatic activity IC50 KB
Summary of the method: as §1

[3] = test system: HDF; assay: SRB cytostatic activity assay, normal control HDF; settings: 72 h, read-out: Cytostatic activity IC50 HDF
Summary of the method: as §1

[4] = test system: HeLa; assay: SRB cytostatic activity assay, HeLa; settings: Homo sapiens, 72 h, read-out: Cytostatic activity IC50 HeLa
Summary of the method: as §1

[5] = test system: A-549; assay: SRB cytostatic activity assay, A-549; settings: Homo sapiens, A549, 72 h, read-out: Cytostatic activity IC50 A-549
Summary of the method: as §1

[6] = test system: HepG2; assay: SRB cytostatic activity assay, HepG2; settings: Homo sapiens, HepG2, 72 h, read-out: Cytostatic activity IC50 HepG2
Summary of the method: as §1

Work on `Nc1ccn([C@@H]2O[C@H](CO)[C@@H](O)[C@@H]2O)c(=O)n1` [Cytarabine] yielded an IC50 [1] of 1.03 ± 0.25 µg/mL (≈ 4.23 µM), an IC50 [2] of 0.95 ± 0.02 µg/mL (≈ 3.91 µM) and an IC50 [3] of 1.94 ± 0.01 µg/mL (≈ 7.98 µM). It also gave an IC50 [4] of 1.4 ± 0.08 µg/mL (≈ 5.76 µM), an IC50 [5] of 1.17 ± 0.21 µg/mL (≈ 4.81 µM) and an IC50 [6] of 1.49 ± 0.04 µg/mL (≈ 6.13 µM).

Molecule `Cc1c2oc3c(C)ccc(C(=O)N[C@@H]4C(=O)N[C@H](C(C)C)C(=O)N5CCC[C@H]5C(=O)N(C)CC(=O)N(C)[C@@H](C(C)C)C(=O)O[C@@H]4C)c3nc-2c(C(=O)N[C@@H]2C(=O)N[C@H](C(C)C)C(=O)N3CCC[C@H]3C(=O)N(C)CC(=O)N(C)[C@@H](C(C)C)C(=O)O[C@@H]2C)c(N)c1=O` [Actinomycin, Actinomycin D] (I: T[dV]P[Sar][NMeV] / II: T[dV]P[Sar][NMeV]; ester I:1-I:C, II:1-II:C; linker I:N-II:N via Actinocin(9to1)) has an IC50 [1] of 0.92 ± 0.59 µg/mL (≈ 0.733 µM), an IC50 [2] of 1.07 ± 0.05 µg/mL (≈ 0.852 µM) and an IC50 [3] of 2.28 ± 0.11 µg/mL (≈ 1.82 µM). The IC50 [4] was 1.13 ± 0.01 µg/mL (≈ 0.9 µM), the IC50 [5] was 1.03 ± 0.83 µg/mL (≈ 0.82 µM) and the IC50 [6] was 1.19 ± 0.02 µg/mL (≈ 0.948 µM).
